Results from paper PMC10405225 (Cancer chemotherapy and pharmacology, 2022).

Experiments:
BCL-XL = BCL-XL (Homo sapiens, UniProt Q07817); assay: BCL-XL degradation by western blot densitometry in SUP-T1 cells; format: cell-based; conditions: read-out: DC50 (concentration that degraded 50% of BCL-XL protein), 24 hrs of DT2216, western blot densitometry
[1] = intratumoral, T-ALL xenograft in immunodeficient mice ref 8; cited from earlier work
SUP-T1 T-ALL cells = assay: Cell cytotoxicity assay; format: cell-based, Human
In short: (§1)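 Human T-ALL lines grown in RPMI with 10% or 20% FBS at 37°C, 5% CO2. Plated 2×10^3–2×10^4 cells/well depending on doubling time, in quadruplicate. Test compound added from DMSO (≥1:1000 into medium) at varying concentrations; DMSO vehicle control. Exposure 48 h, then CCK-8 for 4 h at 37°C and A450 read. % survival derived; ≥3 independent experiments, mean ± SE.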

BCL-2 or MCL-1 = format: cell-based, Human
In short: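 T-ALL cells were lysed before and after test-compound exposure. Western blots of 10 µg lysate were probed for BCL-2 and MCL-1, with β-actin as loading control. Band intensities were measured by densitometry and normalized to β-actin. Each blot was done twice with distinct protein preparations.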

PEER T-ALL cells = assay: Cell cytotoxicity assay; format: cell-based; conditions: Homo sapiens, 48 h
In short: as §1

[2] = tested on: T-ALL cell lines other than SUP-T1; assay: Cell cytotoxicity assay; format: cell-based; conditions: Homo sapiens, SUP-T1, 48 h
In short: as §1

Sequence of BCL-XL (Q07817 whole entry): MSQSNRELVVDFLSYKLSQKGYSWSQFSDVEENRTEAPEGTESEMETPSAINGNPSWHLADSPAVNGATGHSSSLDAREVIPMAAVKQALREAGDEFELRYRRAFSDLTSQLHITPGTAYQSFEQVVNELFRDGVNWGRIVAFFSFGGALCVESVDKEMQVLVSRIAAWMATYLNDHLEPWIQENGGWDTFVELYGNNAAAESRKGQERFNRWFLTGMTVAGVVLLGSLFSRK

**Q.** Which DC50 (BCL-XL) does the source give for `Cc1ncsc1-c1ccc([C@H](C)NC(=O)[C@@H]2C[C@@H](O)CN2C(=O)[C@@H](NC(=O)CCCCCC(=O)N2CCN(CC[C@H](CSc3ccccc3)Nc3ccc(S(=O)(=O)NC(=O)c4ccc(N5CCN(CC6=C(c7ccc(Cl)cc7)CCC(C)(C)C6)CC5)cc4)cc3S(=O)(=O)C(F)(F)F)CC2)C(C)(C)C)cc1` [DT2216] here?
**A.** 0.131 µM

**Q.** What about the “DT2216 level achieved within a T-ALL xenografted tumor in vivo” value [1] of the same compound?
**A.** 800 nM

**Q.** What about the IC50 (SUP-T1 T-ALL cells; 48 hrs) of the same compound?
**A.** 1.49 µM

**Q.** What about the IC50 (SUP-T1 T-ALL cells; Homo sapiens, SUP-T1, 48 h) of the same compound?
**A.** > 0.8 µM

**Q.** And the “Induction of BCL-2 or MCL-1 expression by DT2216” value (BCL-2 or MCL-1; any of the 13 T-ALL cell lines)?
**A.** not induced

**Q.** What about the “Change in BCL-2 or MCL-1 protein levels after exposure to DT2216” value (BCL-2 or MCL-1; resistant SUP-T1 cells) of the same compound?
**A.** no change

**Q.** What about the IC50 (PEER T-ALL cells) of the same compound?
**A.** 0.305 µM

**Q.** And the IC50 [2]?
**A.** < 0.8 µM
